Most compounds without a hit are left out; they make up all but 1.1% or so of the library.
ERAP1 inh = inhibitors of human ERAP1 aminopeptidase. Q9NZ08. recombinant ERAP1, Leu-AMC fluorescence, 60 min. inhibition, % at 10.7 µM. hit rate 0.15% among 340,000;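 active = mean replicate inhibition of at least 30%, or all replicates individually reaching that 30% level; inactive = mean below 30% and not every replicate reaching it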;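 also: 0% = neutral control wells and 100% = L-leucinethiol positive control wells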
Rin1 Abl inh = blocks binding of human Rin1 to Abl; P00519+Q13671; TR-FRET Rin1/Abl binding, biochemical; inhibition, % at 7.35 µM; hit rate 0.4% among 360,000; AID 588664; in the data active = inhibition above about 5%, passing the limit was not always enough
PDI turbidity = inhibitors of human protein disulfide isomerase. inhibition, % at 10 µM. PDI insulin aggregation turbidity, A650, 90 min. P07237. hit rate 0.052% among 350,000;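 active = mean inhibition across replicates of 30% or more, whatever share of single replicates reach that level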
CAL PDZ FP-1 = CAL PDZ (human) peptide binding inhibition. purified CAL PDZ, TMR-peptide fluorescence polarization, 1 h. Q9HD26. hit rate 0.92% among 300,000. inhibition, % at 24.9 µM. AID 602252;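 active = mean inhibition of at least 30% with at least half of replicates also reaching 30%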;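 also: 0% = DMSO neutral control and 100% = excess unlabeled competitor peptide PRC23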
CAL PDZ FP-2 = inhibitors of human CAL PDZ peptide binding; purified CAL PDZ, TMR-peptide fluorescence polarization, 1 h; Q9HD26; AID 504414; inhibition, % at 20 µM; hit rate 0.02% among 330,000;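 active = highest replicate inhibition of at least 40%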;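 also: plate controls were DMSO neutral control wells for no effect and unlabeled competitor peptide control wells for full effect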
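Material: tagged CAL PDZ domain; buffer or medium: 25 mM sodium phosphate pH 7.4, 150 mM NaCl, TCEP, IgG, Thesit; compound dosing: single point, 20 µM; schedule: 1 h incubation at room temperature before polarization reading; measured by: FP readout, S and P plane fluorescence; read-out basis: percent inhibition from loss of millipolarization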
ERp5 block = ERp5 (human) disulfide isomerase inhibition; inhibition, % at 9.99 µM; Q15084; ERp5 insulin aggregation, absorbance 650 nm, 90 min; hit rate 0.05% among 350,000; AID 651711;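 active = mean replicate inhibition above about 25%, with every replicate also reaching it, limit read from the data, passing the limit was not always enough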
Target sequence (Q15084 whole entry, looked up): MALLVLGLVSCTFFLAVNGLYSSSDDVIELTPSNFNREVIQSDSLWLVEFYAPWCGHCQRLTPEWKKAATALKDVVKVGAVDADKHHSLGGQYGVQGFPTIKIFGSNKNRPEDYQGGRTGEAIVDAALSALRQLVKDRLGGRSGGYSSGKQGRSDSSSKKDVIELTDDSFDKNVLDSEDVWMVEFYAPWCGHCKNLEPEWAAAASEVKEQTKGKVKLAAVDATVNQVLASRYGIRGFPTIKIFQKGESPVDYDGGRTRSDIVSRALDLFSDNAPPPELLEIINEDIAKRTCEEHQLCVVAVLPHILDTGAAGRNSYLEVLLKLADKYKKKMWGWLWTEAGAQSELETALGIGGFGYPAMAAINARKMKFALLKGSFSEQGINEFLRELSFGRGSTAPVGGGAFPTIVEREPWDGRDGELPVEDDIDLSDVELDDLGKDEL
Rin1-Abl confirm = confirmation of inhibitors of human Rin1-Abl interaction. shares compounds with Rin1 Abl inh. inhibition, % at 7.35 µM. AID 602124. hit rate 49% among 1,300. TR-FRET Rin1-Abl binding, purified proteins
GFP quench-1 = counter-screen for Rin1-Abl inhibitors: GFP fluorescence quenchers; shares compounds with Rin1 Abl inh; inhibitors/quenchers counterscreen; inhibition, % at 6.75 µM; hit rate 8.5% among 1,300;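 also: ABL1-eGFP fusion protein alone without its partner RIN1-SBP; 0% = protein with vehicle and 100% = wells lacking protein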
GFP quench DR = quenches GFP in dose response, Rin1-Abl counter-screen; GFP fluorescence interference/quenching counterscreen; 230 tested, under 10 active; IC50, µM; shares compounds with Rin1 Abl inh; call rule not given here;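 also: ABL1-eGFP fusion protein alone without its RIN1 binding partner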
GFP quench-2 = GFP quenching artifact for Rin1-Abl inhibitor hits. shares compounds with Rin1 Abl inh. IC50, µM. GFP fluorescence quenching counterscreen, biochemical. 25 tested, under 10 active. AID 602397; call rule not given here
* = called active by the depositor; / = no result shown. Rule as the data show it, unless noted: active = inhibition above about 6.5%; inactive = the rest.

SMILES	ERAP1 inh	Rin1 Abl inh	PDI turbidity	CAL PDZ FP-1	CAL PDZ FP-2	ERp5 block	Rin1-Abl confirm	GFP quench-1	others
COc1ccc(C2C3=C(CC(C)(C)CC3=O)Oc3ncn(CCCn4ccnc4)c(=N)c32)cc1 (centres undefined)	/	4.5*	0.7	-3.4	-1.0	/	10.3*	0.1
CCN(CC(=O)NCc1cccs1)C(=O)C(c1ccccc1)c1ccccc1	-3.6	1.3	9.2	2.0	-0.2	-1.1	/	/
CC(C)C#Cc1ccc([C@H]2[C@@H](CO)N3C(=O)CN(C(=O)Cc4ccccc4)C[C@@H]23)cc1	2.1	/	/	/	/	-4.3	/	/
COc1ccc(/C=N/N2C(=O)CN(C(=O)c3ccccc3)C2c2ccc(OC)cc2)cc1 (centres undefined)	1.5	5.8*	9.1	/	/	-12.2	-3.7	-1.3
Cc1cc(C)nc(NC(=O)c2c(Cl)cccc2Cl)n1	3.2	4.4*	11.2	-3.8	1.3	0.0	2.0	3.1
COc1ccc(C2N(C(=O)c3ccccc3)CCN2C(=O)c2ccc(C)cc2)cc1 (centres undefined)	1.6	-0.8	-0.6	-6.3	0.3	-3.2	/	/
CN(C)CCNc1ncnc2c1sc1nc(N3CCOCC3)c3c(c12)CC(C)(C)SC3	/	27.0*	-3.0	-3.6	-4.4	/	25.9*	2.0	GFP quench DR=>67.5
C1CCC(c2nn3c(-c4n[nH]c5c4CCC5)nnc3s2)CC1	/	24.9*	4.5	-7.6	-1.6	/	14.3*	0.1
OCCN(CCO)c1ncnc2c1sc1nc(N3CCOCC3)c3c(c12)CCCC3	/	10.8*	5.8	7.6	-3.7	/	8.3*	-0.6
Cc1cc2c(=Cc3ccc(N(C)C)cc3)c3ccccc3n2[n+]1C	6.8	-26.2	-3.8	-4.9	7.5	-7.4	/	/
CC(=O)Nc1ccc(S(=O)(=O)N2CCC(C(=O)NCCC(=O)Nc3nccs3)CC2)cc1	-0.1	11.2*	5.4	-3.4	-2.5	-3.6	6.2	-0.2
O=C(OCCCOC(=O)c1ccc(O)cc1)c1ccc(O)cc1	-0.4	19.5*	17.3	-6.3	-3.9	-5.5	16.8*	0.4
COc1ccc(OCC(O)CNC(=O)c2ccc(OC)cc2)cc1 (centres undefined)	-5.3	3.2	13.1	-0.6	-1.0	3.7	/	/
CC(=O)OC[C@H]1O[C@@H](n2ccc(=O)[nH]c2=S)C(OC(C)=O)C1OC(C)=O (some centres undefined)	/	12.2*	-4.8	4.1	-0.6	/	9.3*	-0.5
CCCCN1C(=O)N(C)C2C1N(C)C(=O)N2CCCC (centres undefined)	/	3.8	-4.9	-3.7	-1.8	/	/	/
COc1ccccc1NC(=O)N(C)C[C@H]1Oc2ncc(C#CC(C)C)cc2C(=O)N([C@H](C)CO)C[C@H]1C	-0.9	/	/	/	/	1.1	/	/
CCOC(=O)N1CCN(C(=O)Nc2ccc(NC(=O)N3CCN(C(=O)OCC)CC3)cc2)CC1	-0.5	33.3*	-5.3	0.0	-0.7	3.1	38.4*	-0.9	GFP quench DR=>67.6;GFP quench-2=>67.5
N#CCCN(C(=O)COC(=O)c1ccc2c(=O)n3c(nc2c1)CCC3)c1ccccc1	-2.7	12.0*	-6.1	2.0	/	2.2	-0.3	-0.8
CC(C)c1nc2oc3c(NCCO)ncnc3c2c2c1COC(C)(C)C2	/	7.7*	-0.8	/	0.9	6.0	7.7*	0.7
COc1cccc(CNC(=O)C[C@@H]2CC[C@@H]3[C@H](COc4ccc(NS(=O)(=O)c5ccccc5F)cc4C(=O)N3C)O2)c1	-0.1	/	/	/	/	0.1	/	/
CC(=O)N(C)C[C@H]1Oc2cc(C#Cc3ccccc3)ccc2S(=O)(=O)N([C@H](C)CO)C[C@@H]1C	1.9	/	/	/	/	6.2	/	/
CN1C(=O)c2cc(NC(=O)Cc3ccccc3)ccc2OC[C@H]2O[C@@H](CC(=O)NC3CCC3)CC[C@H]21	1.2	/	/	/	/	2.2	/	/
O=C(/C=C/c1cccnc1)c1cccc(O)c1	-3.3	8.6*	44.4*	-5.5	0.7	3.9	10.2*	-0.2
CN1CCN(S(=O)(=O)CC2(C)C3CCC2(C)C(=O)C3Br)CC1 (centres undefined)	-0.3	-0.9	7.8	-0.6	-2.3	-1.1	/	/
CC(C)CC#Cc1ccc2c(c1)O[C@@H](CN(C)C(=O)c1ccncc1)[C@@H](C)CN([C@H](C)CO)S2(=O)=O	0.3	/	/	/	/	-1.4	/	/
SMILES	ERAP1 inh	Rin1 Abl inh	PDI turbidity	CAL PDZ FP-1	CAL PDZ FP-2	ERp5 block	Rin1-Abl confirm	GFP quench-1	others
CCOC(=O)N1CCC(Nc2cc(C)nc3c(-c4ccccc4OC)c(C)nn23)CC1	0.2	6.2*	-3.9	/	-0.1	8.1	3.0	-1.4
CNC(=O)CSc1nc2nn(-c3ccccc3)c(=O)c-2c2n1CCCCC2	1.4	-4.0	-0.7	/	-2.3	5.9	/	/
C=CCn1nnnc1SCC(=O)Nc1ccc(C(=O)OC)cc1	-2.3	3.5	0.9	/	-0.4	-2.4	/	/
COCCn1nnnc1C(CC(C)C)N1CCN(c2nc3ccccc3s2)CC1 (centres undefined)	1.0	9.3*	1.5	-0.6	-0.1	-3.0	-2.3	0.1
Cc1nc2ccccc2n1CC(=O)c1ccccc1	-1.7	0.0	0.1	/	-0.3	-6.1	/	/
O=C1C=CC(=O)c2c(O)c(N3CCN(CCO)CC3)c(Cl)c(O)c21	5.1	47.9*	2.7	0.7	3.2	-0.5	51.2*	23.6*
CCN(C(=O)Nc1cccc(Cl)c1)c1ccccc1	-3.9	0.6	-5.6	/	0.9	3.9	/	/
N#CCCN(C(=O)COC(=O)c1ccc(S(=O)(=O)N2CCOCC2)cc1)c1ccccc1	-0.2	1.5	-2.5	/	-1.3	-1.4	/	/
Cc1ccc(S(=O)(=O)N(C)C[C@H]2OCCCC[C@@H](C)Oc3ccc(NC(=O)Nc4c(C)noc4C)cc3C(=O)N([C@H](C)CO)C[C@H]2C)cc1	0.8	/	/	/	/	2.5	/	/
Cc1c(N2C(=O)c3ccc4c5c(ccc(c35)C2=O)CC4)c(=O)n(-c2ccccc2)n1C	/	1.9	-5.5	-3.5	-0.3	/	/	/
O=C(CNS(=O)(=O)c1ccccc1)OCC(=O)c1cccc([N+](=O)[O-])c1	/	-2.1	-7.4	2.5	0.4	/	/	/
C=CCn1c(NS(=O)(=O)c2ccccc2)c(S(=O)(=O)c2ccc(C)cc2)c2nc3ccccc3nc21	0.7	0.8	27.6	-1.4	-2.0	-3.8	/	/
Clc1ccc(C2[C@H]3CN(Cc4cccnc4)[C@H](c4ccccc4)C34CC2(c2cccnc2)C4)cn1 (some centres undefined)	0.6	58.8*	2.0	-2.9	-2.2	1.0	71.7*	-0.4
CC1CN(C(=S)Nc2ccccc2)CC(C)O1 (centres undefined)	-2.1	0.8	-1.4	-1.7	-0.6	3.3	/	/
COc1ccc(CN=CC2=C(O)CNC2=O)cc1	/	34.1*	0.3	14.2	-1.0	/	43.3*	-0.1
NC(=O)[C@@H]1CCCN1C(=O)c1cc(COc2ccc3c(c2)CCCC3)on1	-3.6	6.1*	10.1	-7.2	-0.5	1.8	0.1	0.9
COCCN=c1scc(-c2cccs2)n1/N=C/c1ccc(O)c(O)c1O	7.0	13.0*	0.0	1.0	-3.3	1.4	10.8*	10.4*
